Reference: ChEMBL document CHEMBL1124104, “(Acyloxy)benzophenones and (acyloxy)-4-pyrones. A new class of inhibitors of human neutrophil elastase” (J Med Chem, 1988)

Key:
[1] = molecular target: T1, Neutrophil elastase (Homo sapiens) (UniProt P08246); settings: 3 uM
T1 sequence (whole entry): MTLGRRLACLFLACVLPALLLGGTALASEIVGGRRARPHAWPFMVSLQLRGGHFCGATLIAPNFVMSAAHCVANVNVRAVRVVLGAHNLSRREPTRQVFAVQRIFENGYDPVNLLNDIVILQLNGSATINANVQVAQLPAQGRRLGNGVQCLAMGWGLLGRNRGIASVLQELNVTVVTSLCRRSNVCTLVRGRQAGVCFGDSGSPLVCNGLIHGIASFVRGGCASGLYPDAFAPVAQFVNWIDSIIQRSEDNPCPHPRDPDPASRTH

[2] = molecular target: T1, Neutrophil elastase (Homo sapiens); settings: 1 uM
[3] = molecular target: T1, Neutrophil elastase (Homo sapiens); settings: 3 uM; remark: listed apart in the source
[4] = molecular target: T1, Neutrophil elastase (Homo sapiens); settings: 1 uM; remark: listed apart in the source
[5] = molecular target: T1, Neutrophil elastase (Homo sapiens); settings: 2 uM
[6] = Inhibitory activity against Hog pancreatic elastase; IA = Inactive at 10e-6; design: species or system Sus scrofa
[7] = molecular target: T1, Neutrophil elastase (Homo sapiens); settings: 2 uM; remark: listed apart in the source
Neutrophil elastase [8] = molecular target: T2, Neutrophil elastase (Homo sapiens, UniProt P08246); assay: Inhibitory activity against human leukocyte elastase at 10e-7 M
T2 sequence (P08246 whole entry): T1 sequence (whole entry)

[9] = Inhibitory activity against pancreatic elastase; IA = Inactive at 10e-6
Neutrophil elastase [10] = molecular target: T2, Neutrophil elastase; assay: Binding affinity towards human leukocyte elastase at 10e-8 M
How it was run: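 HLE activity followed as rise in absorbance at 410 nm from nitroanilide release; substrate (methoxysuccinyl)Ala-Ala-Pro-Val nitroanilide at 10⁻⁴ M. Run in 0.2 M Tris, pH 8.0, 30 °C. Inhibitors and substrate dissolved in DMSO, which made up 10% of the final medium. Enzyme titrated to give 0.12 OD unit/min per 10 mm path.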

[11] = molecular target: T1, Neutrophil elastase (Homo sapiens); settings: 1 uM; remark: listed apart in the source
[12] = molecular target: T1, Neutrophil elastase (Homo sapiens); settings: 3 uM; remark: listed apart in the source
[13] = molecular target: T1, Neutrophil elastase (Homo sapiens); settings: 2 uM; remark: listed apart in the source
[14] = Inhibitory activity against pancreatic elastase; IA = Inactive at 1e-5M
[15] = Inhibitory activity against Hog pancreatic elastase; IA = Inactive at 1e-5M; design: species or system Sus scrofa

SMILES | inhibition [1] | inhibition [2] | inhibition [3] | inhibition [4] | inhibition [5] | IC50 [6] | inhibition [7] | IC50 (Neutrophil elastase [8]) | IC50 [9] | Ki (Neutrophil elastase [10]) | inhibition [11] | inhibition [12] | inhibition [13] | IC50 [14] | IC50 [15]
CC(C)(C)C(=O)Oc1ccc(C(=O)c2ccc(OC(=O)C(C)(C)C)cc2)cc1 | 77% | 15% | 67% | 34% | 42% | Not Active | 62% | 120 nM | Not Active | 71 nM | 28% | 77% | 46% | – | –
CC(C)(C)C(=O)Oc1ccc(C(=O)c2ccccc2)cc1 | – | – | – | – | – | – | – | – | – | – | – | – | – | Not Active | Not Active
